Data as given in ChEMBL document CHEMBL1149027, “Anti-AIDS agents, 10. Acacetin-7-O-beta-D-galactopyranoside, an anti-HIV principle from Chrysanthemum morifolium and a structure-activity correlation with some related flavonoids” (J Nat Prod, 1994).

Assays:
[1] = system: Human immunodeficiency virus 1; experiment: Antiviral activity against HIV1 3B infected in human H9 cells assessed as inhibition of viral replication after 3 days by p24 antigen capture assay; type: functional, organism-based; settings: Human immunodeficiency virus 1, 3B, H9, 72 h
H9 = experiment: Cytotoxicity against human H9 cells after 3 days; type: cell-based; settings: H9, 72 h
Procedure, shortened: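 Uninfected H9 lymphocytes, given the same 1 h mock incubation at 37° and washing, resuspended at 4 × 10^5 cells/ml. Cultured 3 days at 37° with compound. Cell density counted; IC50 = concentration inhibiting uninfected growth by 50%.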

[2] = Therapeutic index, ratio of IC50 for human H9 cells to EC50 for HIV1 3B; type: cell-based; settings: read-out: TI

Row | Structure (SMILES) | EC50 [1] [µM] | IC50 (H9) [µM] | selectivity ratio [2]
1 | O=c1c(O)c(-c2ccc(O)c(O)c2)oc2cc(O)ccc12 [FISETIN] | 122 | 157 | 1
2 | COc1ccc(-c2cc(=O)c3c(O)cc(O[C@@H]4O[C@H](CO[C@@H]5O[C@H](C)[C@@H](O)[C@H](O)[C@@H]5O)[C@@H](O)[C@H](O)[C@H]4O)cc3o2)cc1 | > 231 | > 231 | –
3 | O=c1cc(-c2ccccc2)oc2cc(O)cc(O)c12 [CHRYSIN] | 5 | 47 | 9
4 | Oc1cc(O)c2c(c1)O[C@H](c1ccc(O)c(O)c1)[C@@H](O)C2 [CIANIDANOL] | > 345 | > 345 | –
5 | O=c1cc(-c2ccccc2)oc2ccccc12 [FLAVONE] | 50 | 68 | 1
6 | O=c1cc(-c2ccc(O)cc2)oc2cc(O[C@@H]3O[C@H](CO)C(O)[C@H](O)[C@H]3O)cc(O)c12 (single isomer, unassigned) [APIGETRIN] | 61 | 115 | 2
7 | O=c1cc(-c2ccc(O)cc2)oc2cc(O)cc(O)c12 [APIGENIN] | 9 | 35 | 4
8 | O=c1cc(-c2ccc(Br)cc2)oc2cc(O)cc(O)c12 | 5 | 21 | 4
9 | O=c1cc(-c2ccc(O)c(O)c2)oc2cc(O[C@@H]3O[C@H](CO)[C@@H](O)[C@H](O)[C@H]3O)cc(O)c12 [GALUTEOLIN] | 7 | 25 | 3
10 | CCCc1cc(=O)c2c(O)cc(O)cc2o1 | 27 | 73 | 3
11 | O=c1c(O)c(-c2ccc(O)cc2O)oc2cc(O)cc(O)c12 [MORIN] | > 331 | > 331 | –
12 | O=C1C[C@@H](c2ccc(O)cc2)Oc2cc(O)cc(O)c21 [NARINGENIN] | 92 | 294 | 3
13 | O=c1cc(C2CCCCC2)oc2cc(O)cc(O)c12 | 19 | 42 | 2
14 | O=c1cc(-c2ccc(F)cc2)oc2cc(O)cc(O)c12 | 4 | 13 | 3
15 | O=c1cc(-c2ccccc2)oc2c([N+](=O)[O-])c(O)cc(O)c12 | 12 | 12 | 1
16 | O=c1c(O)c(-c2ccc(O)c(O)c2)oc2cc(O)cc(O)c12 [QUERCETIN] | 132 | 132 | 1
17 | O=c1c(O)c(-c2ccccc2)oc2ccccc12 [FLAVONOL] | 13 | 17 | 1
18 | Nc1c(O)cc(O)c2c(=O)cc(-c3ccccc3)oc12 | 11 | 34 | 3

Row | Structure (SMILES) | EC50 [1] [µM] | IC50 (H9) [µM] | selectivity ratio [2]
19 | Cc1cc(=O)c2c(O)cc(O)cc2o1 [NOREUGENIN] | 49 | 214 | 4
20 | O=c1cc(-c2ccccc2)oc2c(O)c(O)ccc12 [7,8-DIHYDROXYFLAVONE] | 10 | 14 | 1
21 | Cc1cn([C@H]2C[C@H](N=[N+]=[N-])[C@@H](CO)O2)c(=O)[nH]c1=O [ZIDOVUDINE] | 0.04 | – | –
22 | O=C(O)[C@H]1O[C@@H](Oc2cc3oc(-c4ccccc4)cc(=O)c3c(O)c2O)[C@H](O)[C@@H](O)[C@@H]1O [BAICALIN] | 112 | 72 | < 1
23 | O=c1cc(-c2ccc(O)c(O)c2)oc2cc(O)cc(O)c12 [LUTEOLIN] | 10 | 16 | 2
24 | O=c1c(O)c(-c2cc(O)c(O)c(O)c2)oc2cc(O)cc(O)c12 [MYRICETIN] | 35 | 69 | 2
25 | O=c1cc(-c2ccccc2Cl)oc2cc(O)cc(O)c12 | 5 | 17 | 3
26 | O=c1cc(-c2ccc(Cl)cc2)oc2cc(O)cc(O)c12 | 4 | 16 | 4
27 | O=c1cc(-c2cccc(Cl)c2)oc2cc(O)cc(O)c12 | 4 | 14 | 3
28 | O=c1c(O)c(-c2ccccc2)oc2cc(O)cc(O)c12 [GALANGIN] | 28 | 44 | 2
29 | CC(=O)OC[C@H]1O[C@@H](Oc2cc(OC(C)=O)c3c(=O)cc(-c4ccc(OC(C)=O)c(OC(C)=O)c4)oc3c2)[C@H](OC(C)=O)[C@@H](OC(C)=O)[C@@H]1OC(C)=O | 6 | 6 | 1
30 | O=C1CC(c2ccccc2)Oc2ccccc21 (stereo not drawn) [FLAVANONE] | 58 | 45 | 1
31 | CC(=O)Oc1cc(OC(C)=O)c2c(=O)cc(-c3ccccc3)oc2c1 [CHRYSIN DIACETATE] | 56 | > 373 | –
32 | COc1ccc([C@@H]2CC(=O)c3c(O)cc(O[C@@H]4O[C@H](CO[C@@H]5O[C@@H](C)[C@H](O)[C@@H](O)[C@H]5O)[C@@H](O)[C@H](O)[C@H]4O)cc3O2)cc1O [HESPERIDIN] | > 164 | > 164 | –
33 | O=C(CNC(=O)OCc1ccccc1)Oc1cc(O)c2c(=O)cc(-c3ccccc3)oc2c1 | 9 | 30 | 3
34 | O=c1cc(-c2ccccc2)oc2c([N+](=O)[O-])c(O)c([N+](=O)[O-])c(O)c12 | 372 | 372 | 1
35 | COc1ccc(-c2cc(=O)c3c(O)cc(O[C@@H]4O[C@H](CO)[C@H](O)[C@H](O)[C@H]4O)cc3o2)cc1 | 8 | 37 | 5
